According to ChEMBL document CHEMBL1154972, “Novel pyrazolo-tetrahydropyridines as potent orexin receptor antagonists” (Bioorg Med Chem Lett, 2010):
Blank lines part the entries; values can stand above or below the molecule they belong to. The source made the active and inactive calls. No cut-off for these calls is given here.

Tests used:
[1] = biological target: T1, Orexin/Hypocretin receptor type 1 (Homo sapiens, UniProt O43613); experiment: Antagonist activity at human OX1 receptor expressed in CHO cells assessed as inhibition of calcium mobilization by FLIPR assay; type: functional, cell-based
T1 sequence (O43613 whole entry): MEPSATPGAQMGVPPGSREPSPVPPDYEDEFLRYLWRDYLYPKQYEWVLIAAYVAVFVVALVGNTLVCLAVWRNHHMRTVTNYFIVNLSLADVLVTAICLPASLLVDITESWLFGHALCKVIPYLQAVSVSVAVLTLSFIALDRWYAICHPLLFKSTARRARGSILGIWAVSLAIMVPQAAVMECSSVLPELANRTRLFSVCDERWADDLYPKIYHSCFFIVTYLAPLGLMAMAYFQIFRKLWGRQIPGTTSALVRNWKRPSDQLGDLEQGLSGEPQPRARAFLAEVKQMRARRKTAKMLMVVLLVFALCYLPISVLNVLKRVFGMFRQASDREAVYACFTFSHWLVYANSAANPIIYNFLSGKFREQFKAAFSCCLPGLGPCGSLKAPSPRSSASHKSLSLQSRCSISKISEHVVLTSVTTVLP
Outline: (§1)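 CHO cells stably bearing human OX1 or OX2 receptor, plated and loaded at 37 °C, 5% CO2 with fluo-3 AM calcium dye, then washed. Test antagonists added at varying concentrations before orexin A challenge; intracellular Ca2+ rise followed as fluorescence change on FLIPR. IC50 taken as concentration giving 50% inhibition of agonist response.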

Orexin receptor type 2 = biological target: T2, Orexin receptor type 2 (Homo sapiens, UniProt O43614); experiment: Antagonist activity at human OX2 receptor expressed in CHO cells assessed as inhibition of calcium mobilization by FLIPR assay; type: functional, cell-based; outline: as §1
T2 sequence (O43614 whole entry): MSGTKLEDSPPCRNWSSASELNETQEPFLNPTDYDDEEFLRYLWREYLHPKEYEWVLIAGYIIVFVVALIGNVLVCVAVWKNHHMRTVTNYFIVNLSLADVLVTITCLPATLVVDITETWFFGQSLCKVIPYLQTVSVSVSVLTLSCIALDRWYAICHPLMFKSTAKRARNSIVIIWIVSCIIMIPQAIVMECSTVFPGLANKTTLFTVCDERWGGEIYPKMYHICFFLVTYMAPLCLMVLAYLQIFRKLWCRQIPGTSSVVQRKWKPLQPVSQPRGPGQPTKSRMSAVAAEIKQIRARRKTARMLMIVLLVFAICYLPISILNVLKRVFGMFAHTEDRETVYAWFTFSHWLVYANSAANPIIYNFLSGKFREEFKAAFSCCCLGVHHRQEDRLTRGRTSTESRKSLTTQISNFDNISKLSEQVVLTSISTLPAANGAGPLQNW

Rattus norvegicus [2] = experiment: Somnolence activity in Wistar rat assessed as time spent in non-rapid eye movement sleep at 100 mg/kg, po over 12 hrs night period by radiotelemetric assay; type: functional, organism-based; parameters: dose 100 mg/kg
Outline: (§2)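 Adult male Wistar rats carrying radiotelemetric implants; single oral dose 100 mg/kg in 100% PEG-400 given at dark (active) phase onset. EEG, EMG, home cage activity and body temperature recorded, effects integrated over following 12-h night. Crossover design, groups of 7 or 8, washout of at least 4 days; paired t-test; means ± SEM.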

Rattus norvegicus [3] = experiment: Somnolence activity in Wistar rat assessed as time spent in rapid eye movement sleep at 100 mg/kg, po over 12 hrs night period by radiotelemetric assay; type: functional; outline: as §2
Rattus norvegicus [4] = experiment: Somnolence activity in Wistar rat assessed as home cage activity in dark at 100 mg/kg, po over 12 hrs night period by radiotelemetric assay; type: functional, organism-based; parameters: dose 100 mg/kg; outline: as §2
Rattus norvegicus [5] = experiment: Somnolence activity in Wistar rat assessed as time spent in active wake at 100 mg/kg, po over 12 hrs night period by radiotelemetric assay; type: functional, organism-based; parameters: dose 100 mg/kg; outline: as §2

SMILES: CCn1nc(C)c2c1CCN([C@@H](C(=O)NC)c1ccccc1)[C@H]2CCc1ccc(C(C)C)cc1
IC50 [1]: 161 nM
IC50 (Orexin receptor type 2): 9 nM

SMILES: CCn1nc(C)c2c1CCN([C@@H](C(=O)NC)c1ccccc1)[C@H]2CCc1ccc(C(F)(F)F)cc1
IC50 [1]: 128 nM
IC50 (Orexin receptor type 2): 3 nM

SMILES: CCn1nc(C)c2c1CCN(C(C(=O)NC)c1ccccc1)C2Cc1ccc(C(F)(F)F)cc1 (mixture of isomers)
IC50 [1]: 769 nM
IC50 (Orexin receptor type 2): 25 nM

SMILES: CCc1ccc(CC[C@@H]2c3c(C)nn(CC)c3CCN2[C@@H](C(=O)NC)c2ccccc2)cc1
IC50 [1]: 1420 nM
IC50 (Orexin receptor type 2): 174 nM

SMILES: CCn1nc(C)c2c1CCN([C@@H](C(=O)NC)c1ccccc1)[C@H]2CCc1cc(F)c(C(F)(F)F)c(F)c1
Activity (Rattus norvegicus [2]): Active
Activity (Rattus norvegicus [3]): 8%
Activity (Rattus norvegicus [4]): Active

SMILES: CCn1nc(C)c2c1CCN(C(C(=O)NC)c1ccccc1)C2CCc1cccc(C(F)(F)F)c1 (mixture of isomers)
IC50 [1]: 358 nM
IC50 (Orexin receptor type 2): 7 nM

SMILES: CCc1ccc(CC[C@H]2c3c(C)nn(CC)c3CCN2[C@@H](C(=O)NC)c2ccccc2)cc1
IC50 [1]: 63 nM
IC50 (Orexin receptor type 2): 3 nM

SMILES: CCn1nc(C)c2c1CCN([C@@H](C(=O)NC)c1ccccc1)[C@H]2COc1ccc(C)cc1
IC50 [1]: 10000 nM
IC50 (Orexin receptor type 2): 19 nM

SMILES: CCn1nc(C)c2c1CCN([C@@H](C(=O)NC)c1ccccc1)[C@H]2CCc1ccc(C)c(C)c1
Activity (Rattus norvegicus [2]): Active
Activity (Rattus norvegicus [3]): 15%
Activity (Rattus norvegicus [4]): Active
Activity (Rattus norvegicus [5]): Active

SMILES: CCn1nc(C)c2c1CCN([C@@H](C(=O)NC)c1ccccc1)[C@@H]2CCc1ccc(C(C)C)cc1
IC50 [1]: 1920 nM
IC50 (Orexin receptor type 2): 179 nM

Continued, values first:

IC50 [1]: 1030 nM
IC50 (Orexin receptor type 2): 21 nM
SMILES: CCn1nc(C)c2c1CCN(C(C(=O)NC)c1ccccc1)C2CCc1ccccc1C (mixture of isomers)

IC50 [1]: 993 nM
IC50 (Orexin receptor type 2): 12 nM
SMILES: CCn1nc(C)c2c1CCN(C(C(=O)NC)c1ccccc1)C2CCc1ccc(Cl)cc1 (mixture of isomers)

IC50 [1]: 669 nM
IC50 (Orexin receptor type 2): 22 nM
SMILES: CCn1nc(C)c2c1CCN(C(C(=O)NC)c1ccccc1)C2CCc1ccccc1F (mixture of isomers)

IC50 [1]: 402 nM
IC50 (Orexin receptor type 2): 10 nM
SMILES: CCn1nc(C)c2c1CCN(C(C(=O)NC)c1ccccc1)C2CCc1cccc(F)c1 (mixture of isomers)

IC50 [1]: 108 nM
IC50 (Orexin receptor type 2): 6 nM
SMILES: CCn1nc(C)c2c1CCN(C(C(=O)NC)c1ccccc1)C2CCc1ccc(C)cc1 (mixture of isomers)

IC50 [1]: 180 nM
IC50 (Orexin receptor type 2): 19 nM
SMILES: CCn1nc(C)c2c1CCN(C(C(=O)NC)c1ccccc1)C2CCc1cccc(C)c1 (mixture of isomers)

IC50 [1]: 10000 nM
IC50 (Orexin receptor type 2): 219 nM
SMILES: CCn1nc(C)c2c1CCN(C(C(=O)NC)c1ccccc1)C2CCc1ccc(OC)cc1 (mixture of isomers)
